# In PubChem BioAssay AID504382 (The Scripps Research Institute Molecular Screening Center, 2011):
# In all, about 2,500 compounds went through this assay and about 460 (18%) were called active.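 Rule for the calls: active = mean activation above a cutoff of low control average plus 3 SD from the earlier screen (cut at about 12% in these data); inactive = the rest.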 The list is a sample of the results.
# Assay: IANBD-channel fluorescence artefacts in buffer – biochemical, artefact control for cardiac RTF calcium sensitizer project, confirmation (AID 504382)
# Settings: IANBD fluorescence interference counterscreen, EC20 Ca2+, at 7.2 µM, stronger effect = higher value
# Summary of the method: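 Medium: MOPS buffer, 190 mM, with KCl, MgCl2, EGTA, NTA, DTT, pH 7.20; Dosing: one dose of 7.2 µM, 0.7% DMSO; Probe or stimulus: calcium at EC20 level, 0.472 mM final; Incubation: 15 min, 25 °C; Evaluation: compound fluorescence interference relative to control well signal range; Signal: fluorescence, 480/540 nm.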
row,SMILES,fluorescence artifact activation
1,Cc1cc(Cl)ccc1C(=O)C1CCCN(C2CCSCC2)C1 (stereo not drawn),0% (inactive)
2,CCN1C(=O)C(=Cc2ccc(N3CCOCC3)o2)C(=O)N(CC)C1=S,0.14% (inactive)
3,C[C@]12CCC(=O)C=C1CC[C@@H]1[C@@H]2CC[C@]2(C)C(=O)CC[C@@H]12,0.01% (inactive)
4,OC12CCCCC1C(c1ccccc1)NCC2 (stereo not drawn),0.14% (inactive)
5,O=C1NC(=O)N(Cc2ccccc2)C(=O)/C1=C\N1CCCc2ccccc21,2.74% (inactive)
6,CN1C(=O)C(=Cc2ccc(N3CCCCCC3)o2)C(=O)N(C)C1=S,35.9% (active)
7,Cc1ccc(C)c(Cn2c(C(=O)O)c(C=O)c3ccccc32)c1,0.2% (inactive)
8,CCOCCCNC(=O)C1c2cc(OC)c(OC)cc2C(=O)N2CCCCC12 (stereo not drawn),0.42% (inactive)
9,CCN(CC)c1ccc(N=Cc2c(O)n(Cc3ccco3)c(=O)[nH]c2=O)cc1,0.1% (inactive)
10,O=c1[nH]c(=O)n(Cc2ccc(F)cc2)c(O)c1/C=N/Nc1ccccc1,6.04% (inactive)
11,CN1C(=O)C(=Cc2ccc(N3CCOCC3)o2)C(=O)N(C)C1=O,16.2% (active)
12,Cc1cc(Cl)nc(N)n1,14.3% (active)
13,CCN(CC)c1ccc(/C=C2\C(=O)NC(=S)N(c3ccc(OC)cc3OC)C2=O)o1,0.1% (inactive)
14,CC(C)n1c(=O)c(C=Nc2cccc([N+](=O)[O-])c2)c(O)n(CCc2ccccc2)c1=O,1.6% (inactive)
15,COc1ccc(N2C(=O)NC(=O)/C(=C\c3cn(C)c4ccccc34)C2=O)cc1,-0.05% (inactive)
16,COC(=O)C1=C(c2ccc(F)cc2OCc2ccccc2)C[C@@H]2CC[C@H]1N2C(=O)NCc1ccc(OC)c(OC)c1,57% (active)
17,Cc1ccccc1N1C(=O)NC(=O)/C(=C\c2cc(Br)c(N3CCOCC3)o2)C1=O,-0.03% (inactive)
18,CCCc1cc(=O)oc2cc(OCC(=O)N3CCC(C(=O)O)(c4ccccc4)CC3)ccc12,0.1% (inactive)
19,O=c1[nH]c(=O)n(C2CCCCC2)c(O)c1/C=C/C=Nc1ccccc1,0.28% (inactive)
20,Cc1ccccc1N1C(=O)NC(=O)/C(=C/c2ccc(N3CCOCC3)o2)C1=O,14.1% (active)

row,SMILES,fluorescence artifact activation
1,FC(F)(F)c1ccc2c(c1)nnn2C1CCN(Cc2nnnn2Cc2ccccc2)CC1,0.25% (inactive)
2,CC1=NCCc2c1[nH]c1cc(O)ccc21,0.1% (inactive)
3,CNS(=O)(=O)c1ccc(N=Cc2c(O)n(-c3ccccc3)c(=O)[nH]c2=O)cc1,8.1% (inactive)
4,COc1ccc(OC)c(-n2c(O)c(C=NCCN3CCNCC3)c(=O)[nH]c2=S)c1,3.37% (inactive)
5,CC1=C[C@@H]2c3cccc4[nH]cc(c34)C[C@H]2N(C)C1,14.5% (active)
6,COc1cccc2c1C(=O)c1c(O)c3c(c(O)c1C2=O)CC(O)(C(C)=NO)CC3OC1CC(N)C(O)C(C)O1 (stereo not drawn),0.43% (inactive)
7,Cc1cccc(N2C(=O)NC(=O)/C(=C\c3ccc4c(c3)CCCN4Cc3ccccc3)C2=O)c1,0.72% (inactive)
8,CCN(CC)c1ccc(C=C2C(=O)N(C)C(=S)N(C)C2=O)o1,-0.01% (inactive)
9,CC(C)C[C@H]1C(=O)N2CCC[C@H]2[C@]2(O)O[C@](NC(=O)[C@@H]3C=C4c5cccc6[nH]cc(c56)C[C@H]4N(C)C3)(C(C)C)C(=O)N12,0.12% (inactive)
10,Cc1ccc(-n2c(O)c(/C=C/C=Nc3ccccc3)c(=O)[nH]c2=O)cc1,7.82% (inactive)
11,N#CC(C#N)=Cc1ccc(C=C(C#N)C#N)cc1,0.08% (inactive)
12,CCOCCCn1c(N)c(C(=O)Nc2sc3c(c2C(=O)OC)CCCC3)c2nc3ccccc3nc21,2.92% (inactive)
13,Nc1c2c(nc3ccccc13)CCN(Cc1ccccc1)C2,26.4% (active)
14,C/C(=N\N1CCCCC1c1cccnc1)c1c(O)n(C2CCCCC2)c(=S)[nH]c1=O (stereo not drawn),13.8% (active)
15,O=[N+]([O-])c1ccc(N2CCCCCC2)c2nonc12,6.24% (inactive)
16,Cc1ccc(N2C(=O)NC(=O)/C(=C\c3ccoc3)C2=O)cc1,0.07% (inactive)
17,O=c1cc(C(F)(F)F)c2cc3c4c(c2o1)CCCN4CCC3,19.7% (active)
18,CN(C)P(=O)(CCl)Nc1ccccc1 (stereo not drawn),10% (inactive)
19,CCc1ccccc1N1C(=O)/C(=C/c2ccc(N3CCN(C)CC3)o2)C(=O)NC1=S,119% (active)
20,CN1C(=O)/C(=C/c2ccc(N3CCCCCC3)o2)C(=O)NC1=S,1.84% (inactive)

row,SMILES,fluorescence artifact activation
1,COc1ccc(N=Nc2c(O)[nH]c(=S)[nH]c2=O)cc1,0.58% (inactive)
2,O=C1NC(=O)C(=Cc2ccc(N3CCOCC3)o2)C(=O)N1,-0.04% (inactive)
3,Cc1cc(N(CCCl)CCCl)ccc1C=Cc1ccncn1,3.44% (inactive)
4,Cc1cc(C)c(Cn2c(C(=O)O)c(C=O)c3ccccc32)c(C)c1,0.05% (inactive)
5,O=C1NC(=O)N(c2ccc3c(c2)OCO3)C(=O)/C1=C/c1ccc(N2CCCC2)o1,0.12% (inactive)
6,Nc1c(C(=O)NCC2CCCO2)c2nc3ccccc3nc2n1Cc1ccco1 (stereo not drawn),732% (active)
7,CC1(C)OC(c2ccccc2)=C/C(=C/C=C2C(=O)NC(=O)NC2=O)O1,0.3% (inactive)
8,O=[N+]([O-])c1ccc(N2CCCC2)c2ncccc12,9.73% (inactive)
9,COc1ccc(-n2c(O)c(/C=C/C=Nc3ccccc3)c(=O)[nH]c2=O)cc1,-0.12% (inactive)
10,O=c1[nH]c(O)c(C=Nc2ccccc2Oc2ccccc2)c(=O)[nH]1,0.37% (inactive)
11,CCCCN1C(=O)NC(=O)C2(Cc3ccccc3N3CCOCC32)C1=O (stereo not drawn),-0.11% (inactive)
12,CCC(CO)NC(=O)C1C=C2c3cccc4[nH]cc(c34)CC2N(C)C1 (stereo not drawn),1.39% (inactive)
13,O=c1[nH]c(=S)n(-c2ccccc2Cl)c(O)c1C=NCCN1CCNCC1,660% (active)
14,CCCCCCC(=O)N/N=C/c1c(O)n(CCc2ccccc2)c(=O)[nH]c1=O,0.04% (inactive)
15,CN1Cc2c(c(C#N)c(N)n(C)c2=S)CC1(C)C,-0.06% (inactive)
16,Cc1cc(C=C(C#N)C#N)ccc1N1CCCC1,0.79% (inactive)
17,O=C1NC(=S)SC1=Cc1ccc(N(CCCl)CCCl)cc1,-0.09% (inactive)
18,COc1ccc(CC(=O)N2CCN(C)CC2)cc1OC,0.89% (inactive)
